SMILES strings stand for the structures.

The first assay concerns Escherichia coli. Briefly: Maximum NaCl molar concentration that showed 50% bacterial growth in Escherichia coli 31 at MM+0.1 mmol Choline. The format is functional. In short, it runs like this: (§1)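 Single colony from MacConkey agar subcultured overnight in minimal medium at 37 °C. Inoculum: 1:200 dilution of 0.5 McFarland standard (~5 × 10^5 cfu/mL final) into minimal medium with NaCl 0.1–1 M in 0.1 M steps. Test compound 0.1 mM, alone or with GB or Chol 0.1 mM. OD600 read at 48 h. Endpoint is highest NaCl giving ≥50% growth versus full-growth tubes. Mean of three ±SD.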
Consider `C[N+](C)(C)CC(=O)Nc1ccc(S(=O)(=O)NC(=O)C[N+](C)(C)C)cc1.[Cl-].[Cl-]`, for which the Max salt tolerance is 0.9.

`C[N+]1(CS(=O)(=O)[O-])CCCC1`: the Max salt tolerance came out at 0.86.

Turning to `C[N+](C)(C)CS(=O)(=O)[O-]`, the Max salt tolerance came to 0.9.

Take `C[N+](C)(C)CC(=O)[N-]S(=O)(=O)c1ccc(NC(=O)CCl)cc1`: the Max salt tolerance came to 0.8.

As for `C[N+](C)(C)CC(=O)[N-]S(=O)(=O)c1ccccc1`, the Max salt tolerance worked out at 0.9.

On to `C[N+]1(CS(=O)(=O)[O-])CCCCC1`, for which the Max salt tolerance was 0.88.

As for `C[N+](C)(C)CC(=O)[N-]S(=O)(=O)c1ccc(NC(=O)CI)cc1`, the Max salt tolerance was found to be 0.8.

The test system of another assay is Escherichia coli. As to the kind of experiment: Maximum NaCl molar concentration that showed 50% bacterial growth in Escherichia coli 31 at minimum media (MM). The format is functional. In short, it runs like this:
as §1
For `C[N+](C)(C)CC(=O)Nc1ccc(S(=O)(=O)NC(=O)C[N+](C)(C)C)cc1.[Cl-].[Cl-]`, the Max salt tolerance turned out to be 0.73.

Turning to `C[N+]1(CS(=O)(=O)[O-])CCCC1`, the Max salt tolerance stood at 0.7.

Take `C[N+](C)(C)CS(=O)(=O)[O-]`: the Max salt tolerance is 0.83.

Turning to `C[N+](C)(C)CC(=O)[N-]S(=O)(=O)c1ccc(NC(=O)CCl)cc1`, the Max salt tolerance is listed as 0.63.

For `C[N+](C)(C)CC(=O)[N-]S(=O)(=O)c1ccccc1`, the Max salt tolerance is 0.73.

For the molecule `C[N+]1(CS(=O)(=O)[O-])CCCCC1`, the Max salt tolerance is 0.43.

Regarding `C[N+](C)(C)CC(=O)[N-]S(=O)(=O)c1ccc(NC(=O)CI)cc1`, the Max salt tolerance was found to be 0.63.

For a further assay, the system named is Escherichia coli. Briefly: Maximum NaCl molar concentration that showed 50% bacterial growth in Escherichia coli K10 at MM+0.1 mmol GB (Glycine Betaine). The format is functional. In short, it runs like this: as §1
With `C[N+](C)(C)CC(=O)Nc1ccc(S(=O)(=O)NC(=O)C[N+](C)(C)C)cc1.[Cl-].[Cl-]`, the Max salt tolerance was 0.9.

As for `C[N+]1(CS(=O)(=O)[O-])CCCC1`, the Max salt tolerance is listed as 0.97.

Regarding `C[N+](C)(C)CS(=O)(=O)[O-]`, the Max salt tolerance is 0.93.

As for `C[N+](C)(C)CC(=O)[N-]S(=O)(=O)c1ccc(NC(=O)CCl)cc1`, the Max salt tolerance is given as 0.86.

With `C[N+](C)(C)CC(=O)[N-]S(=O)(=O)c1ccccc1`, the Max salt tolerance stood at 0.9.

For the molecule `C[N+]1(CS(=O)(=O)[O-])CCCCC1`, the Max salt tolerance turned out to be 0.9.

`C[N+](C)(C)CC(=O)[N-]S(=O)(=O)c1ccc(NC(=O)CI)cc1`: the Max salt tolerance stood at 0.86.

The subject of another assay is Escherichia coli. As to the kind of experiment: Maximum NaCl molar concentration that showed 50% bacterial growth in Escherichia coli 31 at MM+0.1 mmol GB (Glycine Betaine). In kind it is functional. A digest of the protocol:
as §1
With `C[N+](C)(C)CC(=O)Nc1ccc(S(=O)(=O)NC(=O)C[N+](C)(C)C)cc1.[Cl-].[Cl-]`, the Max salt tolerance is on record as 0.9.

As for `C[N+]1(CS(=O)(=O)[O-])CCCC1`, the Max salt tolerance was 0.93.

`C[N+](C)(C)CS(=O)(=O)[O-]`: the Max salt tolerance was found to be 0.9.

`C[N+](C)(C)CC(=O)[N-]S(=O)(=O)c1ccc(NC(=O)CCl)cc1`: the Max salt tolerance turned out to be 0.9.

`C[N+](C)(C)CC(=O)[N-]S(=O)(=O)c1ccccc1`: the Max salt tolerance is recorded as 0.9.

Consider `C[N+]1(CS(=O)(=O)[O-])CCCCC1`, for which the Max salt tolerance was 0.93.

As for `C[N+](C)(C)CC(=O)[N-]S(=O)(=O)c1ccc(NC(=O)CI)cc1`, the Max salt tolerance is 0.9.

In a further assay the test system is Escherichia coli. Briefly: Maximum NaCl molar concentration that showed 50% bacterial growth in Escherichia coli ATCC 25922 at minimum media (MM). The format is functional. A digest of the protocol:
as §1
With `C[N+](C)(C)CC(=O)Nc1ccc(S(=O)(=O)NC(=O)C[N+](C)(C)C)cc1.[Cl-].[Cl-]`, the Max salt tolerance is listed as 0.5.

With `C[N+]1(CS(=O)(=O)[O-])CCCC1`, the Max salt tolerance was 0.13.

For `C[N+](C)(C)CS(=O)(=O)[O-]`, the Max salt tolerance worked out at 0.27.

Turning to `C[N+](C)(C)CC(=O)[N-]S(=O)(=O)c1ccc(NC(=O)CCl)cc1`, the Max salt tolerance stood at 0.1.

For `C[N+](C)(C)CC(=O)[N-]S(=O)(=O)c1ccccc1`, the Max salt tolerance was determined as 0.5.

For `C[N+]1(CS(=O)(=O)[O-])CCCCC1`, the Max salt tolerance is recorded as 0.13.

With `C[N+](C)(C)CC(=O)[N-]S(=O)(=O)c1ccc(NC(=O)CI)cc1`, the Max salt tolerance is 0.1.

The subject of a further assay is Escherichia coli. As to the kind of experiment: Maximum NaCl molar concentration that showed 50% bacterial growth in Escherichia coli K10 at MM+0.1 mmol Choline. In kind it is functional. A digest of the protocol:
as §1
In the case of `C[N+](C)(C)CC(=O)Nc1ccc(S(=O)(=O)NC(=O)C[N+](C)(C)C)cc1.[Cl-].[Cl-]`, the Max salt tolerance is 0.86.

Consider `C[N+]1(CS(=O)(=O)[O-])CCCC1`, for which the Max salt tolerance was 0.6.

For the molecule `C[N+](C)(C)CS(=O)(=O)[O-]`, the Max salt tolerance is given as 0.9.

In the case of `C[N+](C)(C)CC(=O)[N-]S(=O)(=O)c1ccc(NC(=O)CCl)cc1`, the Max salt tolerance was determined as 0.8.

For the molecule `C[N+](C)(C)CC(=O)[N-]S(=O)(=O)c1ccccc1`, the Max salt tolerance worked out at 0.86.

In the case of `C[N+]1(CS(=O)(=O)[O-])CCCCC1`, the Max salt tolerance was 0.5.

Regarding `C[N+](C)(C)CC(=O)[N-]S(=O)(=O)c1ccc(NC(=O)CI)cc1`, the Max salt tolerance was found to be 0.8.

Another assay deals with Escherichia coli. Briefly: Maximum NaCl molar concentration that showed 50% bacterial growth in Escherichia coli ATCC 25922 at MM+0.1 mmol Choline. The format is functional. In short, it runs like this:
as §1
With `C[N+](C)(C)CC(=O)Nc1ccc(S(=O)(=O)NC(=O)C[N+](C)(C)C)cc1.[Cl-].[Cl-]`, the Max salt tolerance is on record as 0.8.

Regarding `C[N+]1(CS(=O)(=O)[O-])CCCC1`, the Max salt tolerance was 0.2.

With `C[N+](C)(C)CS(=O)(=O)[O-]`, the Max salt tolerance was 0.33.

Regarding `C[N+](C)(C)CC(=O)[N-]S(=O)(=O)c1ccc(NC(=O)CCl)cc1`, the Max salt tolerance was determined as 0.8.

In the case of `C[N+](C)(C)CC(=O)[N-]S(=O)(=O)c1ccccc1`, the Max salt tolerance was 0.8.

As for `C[N+]1(CS(=O)(=O)[O-])CCCCC1`, the Max salt tolerance came to 0.2.

`C[N+](C)(C)CC(=O)[N-]S(=O)(=O)c1ccc(NC(=O)CI)cc1`: the Max salt tolerance was found to be 0.8.

In the next assay the test system is Escherichia coli. As to the kind of experiment: Maximum NaCl molar concentration that showed 50% bacterial growth in Escherichia coli K10 at minimum media (MM). In kind it is functional. In short, it runs like this: as §1
For `C[N+](C)(C)CC(=O)Nc1ccc(S(=O)(=O)NC(=O)C[N+](C)(C)C)cc1.[Cl-].[Cl-]`, the Max salt tolerance worked out at 0.56.

Regarding `C[N+]1(CS(=O)(=O)[O-])CCCC1`, the Max salt tolerance is given as 0.5.

Take `C[N+](C)(C)CS(=O)(=O)[O-]`: the Max salt tolerance is recorded as 0.83.

For the molecule `C[N+](C)(C)CC(=O)[N-]S(=O)(=O)c1ccc(NC(=O)CCl)cc1`, the Max salt tolerance was found to be 0.3.

With `C[N+](C)(C)CC(=O)[N-]S(=O)(=O)c1ccccc1`, the Max salt tolerance worked out at 0.56.

In the case of `C[N+]1(CS(=O)(=O)[O-])CCCCC1`, the Max salt tolerance was 0.35.

As for `C[N+](C)(C)CC(=O)[N-]S(=O)(=O)c1ccc(NC(=O)CI)cc1`, the Max salt tolerance was 0.3.

A further assay has as its system Escherichia coli. Briefly: Maximum NaCl molar concentration that showed 50% bacterial growth in Escherichia coli ATCC 25922 at MM+0.1 mmol GB (Glycine Betaine). In kind it is functional. In short, it runs like this:
as §1
For the molecule `C[N+](C)(C)CC(=O)Nc1ccc(S(=O)(=O)NC(=O)C[N+](C)(C)C)cc1.[Cl-].[Cl-]`, the Max salt tolerance is 0.83.

On to `C[N+]1(CS(=O)(=O)[O-])CCCC1`, for which the Max salt tolerance was 0.87.

As for `C[N+](C)(C)CS(=O)(=O)[O-]`, the Max salt tolerance was determined as 0.86.

With `C[N+](C)(C)CC(=O)[N-]S(=O)(=O)c1ccc(NC(=O)CCl)cc1`, the Max salt tolerance is listed as 0.86.

Regarding `C[N+](C)(C)CC(=O)[N-]S(=O)(=O)c1ccccc1`, the Max salt tolerance is 0.83.

Consider `C[N+]1(CS(=O)(=O)[O-])CCCCC1`, for which the Max salt tolerance is listed as 0.86.

Consider `C[N+](C)(C)CC(=O)[N-]S(=O)(=O)c1ccc(NC(=O)CI)cc1`, for which the Max salt tolerance worked out at 0.86.

For the origin of these results see ChEMBL document CHEMBL1127011, “Structure-activity relationship of glycine betaine analogs on osmotolerance of enteric bacteria” (1993).
